Measured values as given in ChEMBL document CHEMBL3297684, “Discovery of biarylaminoquinazolines as novel tubulin polymerization inhibitors” (J Med Chem, 2014).
The source made the active and inactive calls. No cut-off for these calls is given here.

Columns and labels:
[1] = target: Fibroblast growth factor receptor 1 (Homo sapiens, UniProt P11362); assay: Inhibition of FGFR1 (unknown origin) assessed as incorporation of [32P] gamma-ATP in to myelin basic protein after 30 mins by autoradiographic analysis
Chain of Fibroblast growth factor receptor 1 (P11362 whole entry): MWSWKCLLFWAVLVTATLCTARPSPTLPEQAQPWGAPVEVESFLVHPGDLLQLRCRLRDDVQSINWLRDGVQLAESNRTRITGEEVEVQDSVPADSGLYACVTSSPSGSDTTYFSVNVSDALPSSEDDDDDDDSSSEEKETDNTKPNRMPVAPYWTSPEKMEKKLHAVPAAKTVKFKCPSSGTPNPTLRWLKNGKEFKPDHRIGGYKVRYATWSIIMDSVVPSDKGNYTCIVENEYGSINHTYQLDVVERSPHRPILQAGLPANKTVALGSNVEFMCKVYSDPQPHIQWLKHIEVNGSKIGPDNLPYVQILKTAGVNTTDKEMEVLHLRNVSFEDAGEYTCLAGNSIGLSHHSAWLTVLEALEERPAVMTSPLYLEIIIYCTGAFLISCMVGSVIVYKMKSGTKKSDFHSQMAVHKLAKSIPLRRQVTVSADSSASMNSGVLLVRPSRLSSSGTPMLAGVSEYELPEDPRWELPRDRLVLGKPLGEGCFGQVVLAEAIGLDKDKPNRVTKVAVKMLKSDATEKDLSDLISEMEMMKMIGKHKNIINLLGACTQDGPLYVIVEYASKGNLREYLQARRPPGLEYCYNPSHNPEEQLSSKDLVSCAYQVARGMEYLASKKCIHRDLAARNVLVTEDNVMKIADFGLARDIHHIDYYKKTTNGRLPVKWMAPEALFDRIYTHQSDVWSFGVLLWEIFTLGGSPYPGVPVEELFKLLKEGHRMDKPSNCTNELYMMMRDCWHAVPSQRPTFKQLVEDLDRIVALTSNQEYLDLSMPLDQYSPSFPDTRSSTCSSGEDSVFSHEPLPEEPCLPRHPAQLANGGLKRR

[2] = Cell cycle arrest in human OVCAR8 cells assessed as increase in number of cells at G2/M phase at 1 uM after 30 mins by flow cytometry; assay type: functional, cell-based; settings: OVCAR-8, in the assay text read “after 24 hrs” for “after 30 mins”
Procedure, shortened: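 OVCAR-8 cells grown in DMEM with 10% heat-inactivated FBS plus penicillin/streptomycin, 37 °C, 5% CO2. Exposed 24 h to 1 μM compound or drug-free medium. Fixed in 70% cold ethanol, RNase-treated (100 μg/mL, 30 min, 37 °C), stained with propidium iodide (100 μg/mL, 30 min, room temperature). 10 000 events per sample read by flow cytometry for G2/M fraction.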

[3] = target: Proto-oncogene tyrosine-protein kinase Src (Homo sapiens, UniProt P12931); assay: Inhibition of Src (unknown origin) assessed as incorporation of [32P] gamma-ATP in to myelin basic protein after 30 mins by autoradiographic analysis
Chain of Proto-oncogene tyrosine-protein kinase Src (P12931 2-536 limits assumed): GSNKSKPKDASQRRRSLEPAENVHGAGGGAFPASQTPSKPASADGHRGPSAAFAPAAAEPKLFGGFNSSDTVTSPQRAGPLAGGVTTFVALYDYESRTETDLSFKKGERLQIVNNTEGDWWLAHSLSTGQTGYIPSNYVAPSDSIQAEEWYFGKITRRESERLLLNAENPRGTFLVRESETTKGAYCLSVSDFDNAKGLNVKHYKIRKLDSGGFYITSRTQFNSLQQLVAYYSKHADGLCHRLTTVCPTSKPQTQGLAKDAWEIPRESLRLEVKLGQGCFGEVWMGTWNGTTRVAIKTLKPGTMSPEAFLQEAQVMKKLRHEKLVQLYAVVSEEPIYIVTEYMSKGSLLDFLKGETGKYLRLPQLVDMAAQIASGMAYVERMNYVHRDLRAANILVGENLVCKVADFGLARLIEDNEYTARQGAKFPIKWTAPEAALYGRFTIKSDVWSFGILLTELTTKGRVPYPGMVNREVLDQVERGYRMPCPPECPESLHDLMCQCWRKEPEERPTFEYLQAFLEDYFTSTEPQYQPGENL

[4] = target: Tubulin (Bos taurus, UniProt Q6B856+Q862L2+Q862F3); assay: Inhibition of bovine brain tubulin polymerization after 20 mins by turbidimetry analysis
Procedure, shortened: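 Electrophoretically homogeneous bovine brain tubulin at 10 μM (1.0 mg/mL) in 0.8 M monosodium glutamate, pH 6.6, with compound in 4% (v/v) DMSO. Preincubated 15 min at 30 °C without GTP, then chilled; 0.4 mM GTP added at 0 °C. Temperature raised to 30 °C and turbidity followed at 350 nm.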

[5] = Cytotoxicity against human NCI-ADR-RES cells assessed as inhibition of cell proliferation by SRB assay; assay type: functional, cell-based
Procedure, shortened: (§1)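 Cell protein measured with sulforhodamine B. NCI/ADR-RES is isogenic with OVCAR-8 but overexpresses P-gp. Values are mean SD of at least three independent experiments.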

[6] = Cytotoxicity against human OVCAR8 cells assessed as inhibition of cell proliferation by SRB assay; assay type: functional, cell-based; settings: OVCAR-8; procedure, shortened: as §1
[7] = target: Epidermal growth factor receptor (Homo sapiens, UniProt P00533); assay: Inhibition of EGFR (unknown origin) assessed as incorporation of [32P] gamma-ATP in to myelin basic protein after 30 mins by autoradiographic analysis
Chain of Epidermal growth factor receptor (P00533 whole entry): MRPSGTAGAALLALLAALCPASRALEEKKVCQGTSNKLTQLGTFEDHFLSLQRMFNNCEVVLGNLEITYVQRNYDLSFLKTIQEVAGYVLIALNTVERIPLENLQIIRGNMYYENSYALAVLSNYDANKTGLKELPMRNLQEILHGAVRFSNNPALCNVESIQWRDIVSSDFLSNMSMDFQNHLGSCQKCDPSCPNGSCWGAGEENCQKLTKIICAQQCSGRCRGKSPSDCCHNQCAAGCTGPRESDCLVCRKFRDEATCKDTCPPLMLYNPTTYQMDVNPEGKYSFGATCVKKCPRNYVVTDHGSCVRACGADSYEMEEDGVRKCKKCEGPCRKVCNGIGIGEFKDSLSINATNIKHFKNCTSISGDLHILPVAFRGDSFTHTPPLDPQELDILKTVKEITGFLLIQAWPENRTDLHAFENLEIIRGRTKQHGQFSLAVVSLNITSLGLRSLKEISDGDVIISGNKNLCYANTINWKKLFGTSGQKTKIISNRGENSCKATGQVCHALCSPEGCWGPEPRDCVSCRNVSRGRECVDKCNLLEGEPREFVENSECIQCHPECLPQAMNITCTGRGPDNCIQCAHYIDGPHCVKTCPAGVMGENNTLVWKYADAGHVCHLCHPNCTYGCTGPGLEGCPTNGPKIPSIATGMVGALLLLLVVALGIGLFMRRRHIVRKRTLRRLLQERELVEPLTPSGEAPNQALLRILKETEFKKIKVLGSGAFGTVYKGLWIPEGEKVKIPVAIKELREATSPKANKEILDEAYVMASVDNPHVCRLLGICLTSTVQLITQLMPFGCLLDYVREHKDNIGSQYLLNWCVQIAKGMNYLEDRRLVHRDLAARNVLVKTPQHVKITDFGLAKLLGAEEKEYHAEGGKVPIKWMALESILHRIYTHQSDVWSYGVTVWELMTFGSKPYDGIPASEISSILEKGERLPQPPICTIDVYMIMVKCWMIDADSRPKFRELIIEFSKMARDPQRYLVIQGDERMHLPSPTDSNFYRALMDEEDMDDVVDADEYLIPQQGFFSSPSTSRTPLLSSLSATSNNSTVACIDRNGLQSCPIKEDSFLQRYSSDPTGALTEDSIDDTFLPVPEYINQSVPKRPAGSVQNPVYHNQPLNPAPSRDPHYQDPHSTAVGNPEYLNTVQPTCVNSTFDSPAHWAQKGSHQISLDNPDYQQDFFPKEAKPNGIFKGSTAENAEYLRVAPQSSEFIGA

[8] = target: Tyrosine-protein kinase ABL1 (Homo sapiens, UniProt P00519); assay: Inhibition of Abl1 (unknown origin) assessed as incorporation of [32P] gamma-ATP in to myelin basic protein after 30 mins by autoradiographic analysis
Chain of Tyrosine-protein kinase ABL1 (P00519 whole entry): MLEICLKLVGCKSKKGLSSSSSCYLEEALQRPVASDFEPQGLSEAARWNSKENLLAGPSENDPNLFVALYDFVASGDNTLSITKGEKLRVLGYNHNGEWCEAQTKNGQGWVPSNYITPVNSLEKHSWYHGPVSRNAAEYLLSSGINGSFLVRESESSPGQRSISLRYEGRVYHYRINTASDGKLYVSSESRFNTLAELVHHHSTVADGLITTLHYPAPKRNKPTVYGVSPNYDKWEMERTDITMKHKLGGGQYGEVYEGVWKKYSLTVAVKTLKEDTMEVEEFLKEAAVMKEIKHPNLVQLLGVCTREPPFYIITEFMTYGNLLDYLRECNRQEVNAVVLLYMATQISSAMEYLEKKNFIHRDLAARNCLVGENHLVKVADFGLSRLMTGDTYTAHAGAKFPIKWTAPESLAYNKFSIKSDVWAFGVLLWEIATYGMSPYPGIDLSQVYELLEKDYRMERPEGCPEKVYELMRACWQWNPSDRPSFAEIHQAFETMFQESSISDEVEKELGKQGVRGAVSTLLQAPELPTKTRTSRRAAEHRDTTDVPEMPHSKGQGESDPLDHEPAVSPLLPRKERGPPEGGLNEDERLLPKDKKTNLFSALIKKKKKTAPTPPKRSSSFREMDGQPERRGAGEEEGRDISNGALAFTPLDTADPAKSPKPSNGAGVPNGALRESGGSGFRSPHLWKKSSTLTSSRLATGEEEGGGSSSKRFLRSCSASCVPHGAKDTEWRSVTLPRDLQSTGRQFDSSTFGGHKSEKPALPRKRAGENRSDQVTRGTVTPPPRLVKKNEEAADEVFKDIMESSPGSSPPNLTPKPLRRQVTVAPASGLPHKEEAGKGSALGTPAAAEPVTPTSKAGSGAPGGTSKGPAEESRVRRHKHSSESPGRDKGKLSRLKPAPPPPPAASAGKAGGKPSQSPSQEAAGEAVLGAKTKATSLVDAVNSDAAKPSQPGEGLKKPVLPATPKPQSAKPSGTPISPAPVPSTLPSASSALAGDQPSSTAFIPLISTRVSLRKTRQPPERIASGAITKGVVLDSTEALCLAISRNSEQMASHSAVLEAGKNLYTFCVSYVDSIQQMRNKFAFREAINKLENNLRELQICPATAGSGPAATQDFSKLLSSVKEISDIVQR

[9] = test system: A-431; assay: Cytotoxicity against human A431 cells assessed as reduction in cell viability after 68 hrs by MTT assay; assay type: functional, cell-based; settings: A-431, 68 h

| IC50 [1] | IC50 [3] | IC50 [4] | IC50 [7] | IC50 [8] | SMILES | Activity [2] | EC50 [5] | EC50 [6] | EC50 [9] |
| --- | --- | --- | --- | --- | --- | --- | --- | --- | --- |
| > 10 µM | > 10 µM | 1.2 µM | > 10 µM | > 10 µM | Cl.c1cc(Nc2ncnc3cc4c(cc23)OCCO4)cc(-c2cccs2)c1 | Active | 0.004 µM | 0.01 µM | – |
| > 10 µM | > 10 µM | 3.2 µM | > 10 µM | > 10 µM | Cl.c1ccc(-c2cccc(Nc3ncnc4cc5c(cc34)OCCO5)c2)nc1 | – | – | – | – |
| – | – | 2.3 µM | – | – | c1ccc(-c2cccc(Nc3ncnc4cc5c(cc34)OCCCO5)c2)cc1 | – | – | 0.55 µM | 0.66 µM |
| > 10 µM | > 10 µM | > 20 µM | > 10 µM | > 10 µM | c1ccc(-c2ccnc(Nc3ncnc4cc5c(cc34)OCCO5)n2)cc1 | – | – | – | – |
| > 10 µM | > 10 µM | – | > 10 µM | > 10 µM | CC(=O)O[C@H]1C(=O)[C@@]2(C)[C@H]([C@H](OC(=O)c3ccccc3)[C@]3(O)C[C@H](OC(=O)[C@H](O)[C@@H](NC(=O)c4ccccc4)c4ccccc4)C(C)=C1C3(C)C)[C@]1(OC(C)=O)CO[C@@H]1C[C@@H]2O [PACLITAXEL] | – | 0.013 µM | 0.018 µM | – |
| > 10 µM | > 10 µM | 12 µM | > 10 µM | > 10 µM | Cl.c1cc(Nc2ncnc3cc4c(cc23)OCCO4)cc(-c2ccco2)c1 | – | – | – | – |
| > 10 µM | > 10 µM | > 20 µM | > 10 µM | > 10 µM | c1ccc(-c2csc(Nc3ncnc4cc5c(cc34)OCCO5)n2)cc1 | – | – | – | – |
| > 10 µM | > 10 µM | > 20 µM | > 10 µM | > 10 µM | COc1cc2ncnc(Nc3cccc(-c4ccccc4)c3)c2cc1OC | – | – | – | – |
| – | – | 4 µM | – | – | c1ccc(-c2cccc(Nc3ncnc4cc5c(cc34)OCCO5)c2)cc1 | – | – | 0.5 µM | – |
| > 10 µM | > 10 µM | 3 µM | > 10 µM | > 10 µM | Cl.c1cc(Nc2ncnc3cc4c(cc23)OCCO4)cc(-c2ccc[nH]2)c1 | – | 3.6 µM | 4 µM | – |

| SMILES | IC50 [1] | IC50 [3] | IC50 [4] | IC50 [7] | IC50 [8] | Activity [2] | EC50 [5] | EC50 [6] | EC50 [9] |
| --- | --- | --- | --- | --- | --- | --- | --- | --- | --- |
| c1ccc(-c2cccc(Nc3ncnc4cc5c(cc34)OCO5)c2)cc1 | – | – | 1.1 µM | – | – | Active | – | 0.03 µM | – |
| COc1ccc(/C=C\c2cc(OC)c(OC)c(OC)c2)cc1O [COMBRETASTATIN A4] | > 10 µM | > 10 µM | – | > 10 µM | > 10 µM | – | 5 µM | 0.0055 µM | – |
